What was measured:
[1] = system: Ileal sodium/bile acid cotransporter (hamster); assay: Inhibition of ASBT as [3H]taurocholate uptake in hamster ileal ring at 30 ug/mL; conditions: Syrian hamster
Cricetinae gen. sp. [2] = assay: Evaluated for total serum cholesterol in hamster at a dose of 30.0 mg/kg; type: functional
Method in brief: (§1)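 Chow-fed male Syrian golden hamsters dosed orally by gavage in 0.5% carboxymethylcellulose vehicle once daily in the evening for 14 consecutive days at 0.3, 1, 3, 10, 30 or 100 mg/kg/day. Chow and water were given freely and animals weighed daily. They were sacrificed the morning after the 14th dose. Serum was assayed for triglycerides, total cholesterol and lipoprotein cholesterol (VLDL+LDL, HDL).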

[3] = Ratio between total non HDL-cholesterol and HDL-cholesterol in hamster at a dose of 1.0 mg/kg; type: functional
Method in brief: (§2)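 Chow-fed male Syrian golden hamsters were dosed by oral gavage in 0.5% carboxymethylcellulose each evening for 14 consecutive days, with free access to chow and water. Animals were weighed daily and killed the morning after the 14th dose. Serum lipoprotein cholesterol profiles were measured, and the ratio of non-HDL (VLDL plus LDL) cholesterol to HDL-cholesterol was calculated.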

Cricetinae gen. sp. [4] = assay: Evaluated for total non HDL- cholesterol in hamster at a dose of 0.3 mg/kg; type: functional
Method in brief: as §1

Cricetinae gen. sp. [5] = assay: Evaluated for total HDL-cholesterol in hamster at a dose of 3.0 mg/kg; type: functional
Method in brief: as §1

Cricetinae gen. sp. [6] = assay: Evaluated for total HDL-cholesterol in hamster at a dose of 0.3 mg/kg; type: functional
Method in brief: as §1

Cricetinae gen. sp. [7] = assay: Evaluated for total serum cholesterol in hamster at a dose of 100.0 mg/kg; type: functional, Cricetulus griseus
Method in brief: as §1

[8] = Ratio between total non HDL-cholesterol and HDL-cholesterol in hamster at a dose of 3.0 mg/kg; type: functional
Method in brief: as §2

[9] = Ratio between total non HDL-cholesterol and HDL-cholesterol in hamster at a dose of 30.0 mg/kg; type: functional
Method in brief: as §2

Cricetinae gen. sp. [10] = assay: Evaluated for total HDL-cholesterol in hamster at a dose of 30.0 mg/kg; type: functional
Method in brief: as §1

Cricetinae gen. sp. [11] = assay: Evaluated for total HDL-cholesterol in hamster at a dose of 100.0 mg/kg; type: functional
Method in brief: as §1

Cricetinae gen. sp. [12] = assay: Evaluated for total non HDL- cholesterol in hamster at a dose of 30.0 mg/kg; type: functional
Method in brief: as §1

Cricetinae gen. sp. [13] = assay: Evaluated for total non HDL- cholesterol in hamster at a dose of 3.0 mg/kg; type: functional
Method in brief: as §1

Cricetinae gen. sp. [14] = assay: Evaluated for total non HDL- cholesterol in hamster at a dose of 1.0 mg/kg; type: functional
Method in brief: as §1

Cricetinae gen. sp. [15] = assay: Evaluated for total triglycerides in hamster at a dose of 0.3 mg/kg; type: functional, Cricetulus griseus
Method in brief: as §1

Cricetinae gen. sp. [16] = assay: Evaluated for total HDL-cholesterol in hamster at a dose of 1.0 mg/kg; type: functional
Method in brief: as §1

[17] = Ratio between total non HDL-cholesterol and HDL-cholesterol in hamster at a dose of 0.3 mg/kg; type: functional
Method in brief: as §2

Cricetinae gen. sp. [18] = assay: Evaluated for total serum cholesterol in hamster at a dose of 10.0 mg/kg; type: functional, Cricetulus griseus
Method in brief: as §1

Cricetinae gen. sp. [19] = assay: Evaluated for total serum cholesterol in hamster at a dose of 0.3 mg/kg; type: functional
Method in brief: as §1

Cricetinae gen. sp. [20] = assay: Evaluated for total serum cholesterol in hamster at a dose of 3.0 mg/kg; type: functional, Cricetulus griseus
Method in brief: as §1

Mesocricetus auratus [21] = assay: Evaluated for total triglycerides in hamster at a dose of 100.0 mg/kg
Cricetinae gen. sp. [22] = assay: Evaluated for total triglycerides in hamster at a dose of 10.0 mg/kg; type: functional, Cricetulus griseus
Method in brief: as §1

Cricetinae gen. sp. [23] = assay: Evaluated for total non HDL- cholesterol in hamster at a dose of 100.0 mg/kg; type: functional
Method in brief: as §1

Cricetinae gen. sp. [24] = assay: Evaluated for total triglycerides in hamster at a dose of 3.0 mg/kg; type: functional, Cricetulus griseus
Method in brief: as §1

Cricetinae gen. sp. [25] = assay: Evaluated for total triglycerides in hamster at a dose of 1.0 mg/kg; type: functional, Cricetulus griseus
Method in brief: as §1

[26] = Ratio between total non HDL-cholesterol and HDL-cholesterol in hamster at a dose of 100.0 mg/kg; type: functional
Method in brief: as §2

Cricetinae gen. sp. [27] = assay: Evaluated for total HDL-cholesterol in hamster at a dose of 10.0 mg/kg; type: functional
Method in brief: as §1

Mesocricetus auratus [28] = assay: Evaluated for total non HDL- cholesterol in hamster at a dose of 10.0 mg/kg
Cricetinae gen. sp. [29] = assay: Evaluated for total serum cholesterol in hamster at a dose of 1.0 mg/kg; type: functional, Cricetulus griseus
Method in brief: as §1

Cricetinae gen. sp. [30] = assay: Evaluated for total triglycerides in hamster at a dose of 30.0 mg/kg; type: functional, Cricetulus griseus
Method in brief: as §1

[31] = Ratio between total non HDL-cholesterol and HDL-cholesterol in hamster at a dose of 10.0 mg/kg; type: functional
Method in brief: as §2

CCN(C(=O)c1cn(-c2cc(OC)cc(OCCCCCC[N+]34CCN(CC3)CC4)c2)c2cc(OC)ccc2c1=O)c1cc(F)cc(F)c1
inhibition at 30 µg/mL [1]: 83%

CCN(C(=O)c1cn(-c2cc(OC)cc(OCCCCCCCC[N+]34CCN(CC3)CC4)c2)c2cc(OC)ccc2c1=O)c1cc(F)cc(F)c1
inhibition at 30 µg/mL [1]: 83%

CCN(C(=O)c1cn(-c2cc(OC)cc(OC)c2)c2cc(OCc3ccc(C[N+]45CCN(CC4)CC5)cc3)ccc2c1=O)c1cc(F)cc(F)c1
inhibition at 30 µg/mL [1]: 71%

CCN(C(=O)c1cn(-c2cc(OC)cc(OC)c2)c2cc(OC)ccc2c1=O)c1cc(F)cc(F)c1
inhibition at 30 µg/mL [1]: 64%

CCN(C(=O)c1cn(-c2cc(OC)cc(OC)c2)c2cc(OCCCCCCCC[N+]34CCN(CC3)CC4)ccc2c1=O)c1cc(F)cc(F)c1
inhibition at 30 µg/mL [1]: 94%

CCN(C(=O)c1cn(-c2ccc(OC)cc2)c2cc(OC)ccc2c1=O)c1cc(F)cc(F)c1
inhibition at 30 µg/mL [1]: 64%

CCN(C(=O)c1cn(-c2ccc(OCc3ccc(C[N+]45CCN(CC4)CC5)cc3)cc2)c2cc(OC)ccc2c1=O)c1cc(F)cc(F)c1
inhibition at 30 µg/mL [1]: 41%

CCN(C(=O)c1cn(-c2cc(OC)cc(OC)c2)c2cc(OCCCCC[N+]34CCN(CC3)CC4)ccc2c1=O)c1cc(F)cc(F)c1
inhibition at 30 µg/mL [1]: 67%

CCN(C(=O)c1cn(-c2cc(OC)cc(OCc3ccc(C[N+]45CCN(CC4)CC5)cc3)c2)c2cc(OC)ccc2c1=O)c1cc(F)cc(F)c1
inhibition at 30 µg/mL [1]: 71%

CCN(C(=O)c1cn(-c2cc(OC)cc(OC)c2)c2cc(OCCCC[N+]34CCN(CC3)CC4)ccc2c1=O)c1cc(F)cc(F)c1
inhibition at 30 µg/mL [1]: 24%

CCN(C(=O)c1cn(-c2cc(OC)cc(OC)c2)c2cc(OCCCCCCC[N+]34CCN(CC3)CC4)ccc2c1=O)c1cc(F)cc(F)c1.[Br-]
TC (Cricetinae gen. sp. [2]): 142.8 mg/dL
Ratio [3]: 1.1
Non-HDL-C (Cricetinae gen. sp. [4]): 75.7 mg/dL
HDL-C (Cricetinae gen. sp. [5]): 80.2 mg/dL
HDL-C (Cricetinae gen. sp. [6]): 81.8 mg/dL
TC (Cricetinae gen. sp. [7]): 118.9 mg/dL
Ratio [8]: 1.2
Ratio [9]: 1.3
HDL-C (Cricetinae gen. sp. [10]): 63.9 mg/dL
HDL-C (Cricetinae gen. sp. [11]): 61.9 mg/dL
Non-HDL-C (Cricetinae gen. sp. [12]): 78.9 mg/dL
Non-HDL-C (Cricetinae gen. sp. [13]): 94.1 mg/dL
Non-HDL-C (Cricetinae gen. sp. [14]): 85.2 mg/dL
TG (Cricetinae gen. sp. [15]): 142.7 mg/dL
HDL-C (Cricetinae gen. sp. [16]): 81.7 mg/dL
Ratio [17]: 0.9
TC (Cricetinae gen. sp. [18]): 144.1 mg/dL
TC (Cricetinae gen. sp. [19]): 157.4 mg/dL
TC (Cricetinae gen. sp. [20]): 174.3 mg/dL
TG (Mesocricetus auratus [21]): 217.7 mg/dL
TG (Cricetinae gen. sp. [22]): 217.6 mg/dL
Non-HDL-C (Cricetinae gen. sp. [23]): 57 mg/dL
inhibition at 30 µg/mL [1]: 100%
TG (Cricetinae gen. sp. [24]): 270.8 mg/dL
TG (Cricetinae gen. sp. [25]): 249.3 mg/dL
Ratio [26]: 0.9
HDL-C (Cricetinae gen. sp. [27]): 69.8 mg/dL
Non-HDL-C (Mesocricetus auratus [28]): 74.3 mg/dL
TC (Cricetinae gen. sp. [29]): 166.9 mg/dL
TG (Cricetinae gen. sp. [30]): 235 mg/dL
Ratio [31]: 1.1

CCN(C(=O)c1cn(-c2cc(OC)cc(OC)c2)c2cc(OCCCCCC[N+]34CCN(CC3)CC4)ccc2c1=O)c1cc(F)cc(F)c1
inhibition at 30 µg/mL [1]: 88%

CCN(C(=O)c1cn(-c2cc(OC)cc(OCCCCCCC[N+]34CCN(CC3)CC4)c2)c2cc(OC)ccc2c1=O)c1cc(F)cc(F)c1
inhibition at 30 µg/mL [1]: 86%

Reference: ChEMBL document CHEMBL1147591, “A novel class of apical sodium-dependent bile acid transporter inhibitors: the amphiphilic 4-oxo-1-phenyl-1,4-dihydroquinoline derivatives” (Bioorg Med Chem Lett, 2004)
